High-throughput results as filed in PubChem.
VLA-4 inh = inhibition in human VLA-4 binding assay, primary screen, VLA-4 allosteric modulator project, MLPCN library, flow cytometry, VLA-4 expressing cells; AID 2557, 2010; ligand binding flow cytometry; inhibition, % (about 7 µM as worked out from the volumes in the protocol); Integrin alpha-4 (Homo sapiens), P13612; 0.2% of 330,000 active; in the data active means inhibition above about 50%
TAAR1 agonist = human TAAR1 agonists, primary screen, Fluo-8 calcium fluorescence, CHO RD-HGA16 cells. vehicle wells 0%, saturating PEA agonist 100%. activation, % at 3 µM. 0.99% of 360,000 active. AID 624467, 2012;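 active means activation above the mean activation of all test compounds in the run plus 3 SD, cut at about 38% in these data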
Target sequence (Q96RJ0 whole entry, looked up): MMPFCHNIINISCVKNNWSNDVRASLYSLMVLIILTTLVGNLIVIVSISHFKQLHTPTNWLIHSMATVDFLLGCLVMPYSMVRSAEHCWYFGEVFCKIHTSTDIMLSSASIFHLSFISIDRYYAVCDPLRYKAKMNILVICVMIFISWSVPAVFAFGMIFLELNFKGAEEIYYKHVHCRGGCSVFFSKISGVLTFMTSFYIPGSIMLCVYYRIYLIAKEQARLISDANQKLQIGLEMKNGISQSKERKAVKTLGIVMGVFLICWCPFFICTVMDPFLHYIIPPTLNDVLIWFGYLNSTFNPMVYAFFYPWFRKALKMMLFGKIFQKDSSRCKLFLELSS
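Benchmarks: low control DMSO, high control PEA (EC100); System: CHO RD-HGA16 cells carrying human TAAR1 plus Gα16; Detection: Fluo-8 fluorescence, 5 s baseline then 140 s kinetic read; Schedule: 17-24 h plating, Fluo-8 75 min 37 °C, 30 min RT; Read-out basis: % activation from peak over basal fluorescence ratio, DMSO-to-PEA scaled.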
Rce1 inh = yeast Rce1p protease inhibitors, primary screen, biochemical, fluorescence, cell-free homogeneous; AID 2563, 2010; 0.27% of 290,000 active; CAAX prenyl protease 2 (Saccharomyces cerevisiae (strain ATCC 204508 / S288c)), Q03530; yeast membranes, quenched prenylated peptide cleavage fluorescence; calls only;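 active means fall in fluorescence gain of 50% or more versus controls, with final raw signal at or below 3038400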;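 further: plate controls were neutral control wells for no effect and wells lacking membranes for full effect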
Target sequence (Q03530 whole entry, looked up): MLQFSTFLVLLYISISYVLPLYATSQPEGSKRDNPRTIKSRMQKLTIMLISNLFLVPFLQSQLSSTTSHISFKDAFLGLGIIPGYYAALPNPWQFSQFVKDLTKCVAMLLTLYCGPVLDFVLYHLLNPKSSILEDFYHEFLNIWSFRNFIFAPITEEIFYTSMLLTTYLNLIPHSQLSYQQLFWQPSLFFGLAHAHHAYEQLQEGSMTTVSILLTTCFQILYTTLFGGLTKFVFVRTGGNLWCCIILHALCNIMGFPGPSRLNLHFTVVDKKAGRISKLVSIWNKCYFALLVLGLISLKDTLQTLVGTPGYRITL
Platelet DG rel = inhibitors of platelet dense granule secretion, primary screen, cell-based, MLPCN, human platelets | human platelet-rich plasma, SFLLRN dense granule ATP release, luminescence | 0.22% of 300,000 active | inhibition, %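 (compounds screened at 7.5 µM in platelet-rich plasma)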;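 active means mean replicate score, as percent of positive control, at or above 50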
TAAR1 antag = human TAAR1 antagonists, primary screen, Fluo-8 calcium fluorescence, CHO RD-HGA16 cells; AID 624466, 2012; antagonist; Trace amine-associated receptor 1 (Homo sapiens), Q96RJ0; inhibition, % at 3 µM; 1.5% of 360,000 active;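 active means inhibition above a per-plate cutoff, the mean inhibition of test compounds on that plate plus 3 SD, cut at about 49% in these data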;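 further: 0% = DMSO plus EC80 beta-PEA response and 100% = DMSO alone without agonist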
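Assay system: RD-HGA16 CHO cells with stable hTAAR1 and Gα16 / Reagent: EC80 β-phenethylamine stimulus / Doses: 3 µM, single point / Timing: dye loading 75 min at 37 °C, then 30 min room temperature / Measured by: Fluo-8 intracellular calcium dye fluorescence, real-time kinetic reads / Controls: vehicle wells and EC80 agonist wells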
Active calls of the source: *; i = inactive; nt = not tested or not shown; + = active, no number. The list is not random: actives were taken first. Their share in the collection is about 2.6%.

SMILES | VLA-4 inh | TAAR1 agonist | Rce1 inh | Platelet DG rel | TAAR1 antag
COCCN(C(=O)COC(=O)CCc1nc2ccccc2s1)c1c(N)n(Cc2ccccc2)c(=O)[nH]c1=O | 11 | 2 | i | 52* | 0
C=CCNC(=O)c1ccc(NC(=O)CC2SC(N3CCCC3)=NC2=O)cc1 (centres undefined) | 3 | 1 | i | 7 | -9
NC(CCCCc1ccccc1)c1cccc2ccccc12 (centres undefined) | 13 | nt | i | 50* | nt
CCNS(=O)(=O)c1ccc(CCC(=O)Nc2cc(Cl)ccc2Oc2ccccc2)cc1 | 12 | 20 | i | 7 | 83*
Cc1ccc(NC(=O)Cn2nc(-c3ccco3)ccc2=O)cc1Cl | -14 | 2 | i | -3 | 14
CC(=O)c1cccc(NC(=O)c2ccc(NC(=O)CCS(=O)(=O)c3cccs3)cc2)c1 | 37 | 8 | i | -4 | 52*
CN(C)c1ccc(/C=C(\C#N)C(=O)c2ccccc2)cc1 | -4 | 104* | i | 3 | 79*
O=S(=O)(Nc1ccc2c(c1)OCCO2)c1ccc(F)cc1 | 7 | 40* | i | 1 | 15
CCO[C@@H]1OC(C(=O)NCc2ccccc2)=C[C@H](c2csc3ccccc23)[C@H]1CCCO | -7 | 25 | i | 4 | 54*
O=c1[nH]c2cccc(F)c2n2cccc12 | 16 | 6 | i | 16 | -17
Cc1ccc(C(C#N)c2ccc(C(=O)c3ccc(F)cc3)cc2)cc1 (centres undefined) | 15 | 8 | i | 8 | 41
Cc1ccc(OC2CCN(C(=O)[C@H]3O[C@@H](n4ccc(N)nc4=O)[C@H](O)[C@@H]3O)CC2)cc1 | nt | 1 | nt | nt | -13
Cc1ccc(S(=O)(=O)/N=C(\c2ccc(F)cc2)n2c(C)nc3ccccc32)cc1 | 3 | 5 | i | 52* | -15
Nc1nonc1-n1nnc(C(=O)N/N=C/c2cccc(F)c2)c1-c1ccc2c(c1)OCO2 | 3 | 44* | i | 5 | 45
Cc1nc(CN(C)c2ncnc3ccc(-c4ccc5c(c4)OCO5)cc23)cs1 | nt | 0 | nt | nt | 28
CCOC(=O)C1(C)CCN1C(=O)c1cc2ccccc2s1 (centres undefined) | nt | -1 | nt | nt | -3
COc1ccccc1CNC(=O)c1c(N)n(CCCN2CCOCC2)c2nc3ccccc3nc12 | nt | 16 | i | -16 | 39
O=C(CNC(=O)c1nc[nH]c1C(=O)N1CCc2ccccc2C1)OCc1ccccc1 | -7 | 21 | i | -3 | 62*
Cc1ccc(C(=O)N2CCN(c3cccc(C)c3C)CC2)cc1S(=O)(=O)N1CCOCC1 | 4 | -1 | nt | nt | -9
CC(C)C(=O)N1CCC1(C)C(=O)Nc1ccccc1OC(F)F (centres undefined) | nt | 1 | nt | nt | -9
COc1cccc(C(=O)NCC2CCCN(C(=O)Cc3cccc(C)c3)C2)c1OC (centres undefined) | nt | 1 | nt | nt | 9
CC(=O)c1cccc(NC(=O)C2CCCN(S(=O)(=O)c3cccc4cccnc34)C2)c1 (centres undefined) | -27 | 8 | i | 5 | 52*
CCCCc1c(-c2ccccc2OC)ncn1Cc1cccc(-c2ccccc2)c1 | nt | 8 | nt | nt | 51*
O=C(OCCCCN1C(=O)c2ccccc2C1=O)c1ccc(S(=O)(=O)N2CCCC2)cc1 | 13 | -1 | i | 58* | 2
C=CC[C@H](CC(=O)NCCO)C(=O)NC[C@@H](OC(=O)[C@@H](CC=C)Cc1ccc(F)cc1)c1ccccc1 | 15 | 10 | nt | nt | 25
SMILES | VLA-4 inh | TAAR1 agonist | Rce1 inh | Platelet DG rel | TAAR1 antag
COc1ccc(C(=O)Nc2nc3ccccc3s2)c(OC)c1 | 12 | 4 | i | 83* | -20
COc1ccc(NC(=O)CSc2ccc(-c3ccccn3)nn2)cc1OC | 5 | 5 | i | 4 | -14
CC1(C)OC(=O)C2=C(C[C@@H](C3CCCCC3)O[C@H]2c2ccccc2)O1 | nt | -1 | nt | nt | 7
CCOc1ccc(C(C(=O)NCC2CCCO2)N(Cc2cccs2)C(=O)c2snc(C(N)=O)c2N)cc1 (centres undefined) | 0 | 24 | nt | -13 | 54*
Cc1ccccc1-c1nc(CS(=O)CC(=O)NCCc2ccc(Cl)cc2)c(C)o1 (centres undefined) | 9 | 18 | i | 5 | -17
CCCS(=O)(=O)NC(=O)C1(C)CCCN(C(=O)c2cc(OC)c(OC)c(OC)c2)C1 (centres undefined) | nt | 1 | nt | nt | -22
CN(C)C(CNC(=O)c1cc2ccccc2oc1=O)c1ccccc1 (centres undefined) | 1 | 2 | i | -1 | -1
Cc1ccccc1C(=O)Nc1ccccc1C(=O)NCc1ccccc1 | 7 | 8 | i | 2 | 49*
COC(=O)c1c(NC(=O)C2CC(=O)NN2Cc2ccccc2)sc(C)c1C (centres undefined) | -4 | 2 | i | 60* | -8
COC1CCN(C(=O)C2CCC(=O)N(CCc3cccc(F)c3)C2)CC1 (centres undefined) | 5 | 1 | nt | -15 | 5
O=C(N[C@H](Cc1ccccc1)C(=O)N1CCN(C(=O)N2CCOCC2)CC1)[C@H]1O[C@@H](n2ccc(=O)[nH]c2=O)[C@H](O)[C@@H]1O | nt | 2 | nt | nt | -7
Cc1c(O)ccc(/C=N/Nc2ncccc2[N+](=O)[O-])c1O | 2 | 0 | i | 63* | 12
COc1cccc(CN(C)C[C@@H]2OCc3cnnn3CCCC(=O)N([C@H](C)CO)C[C@H]2C)c1 | nt | 1 | nt | nt | -1
CCOc1ccc(NC(=O)CN(C)C(=O)c2c(C)nn(-c3ccc(F)cc3)c2Cl)cc1OCC | 16 | -1 | i | 5 | -34
O=C(COC(=O)c1ccc(OC(F)F)cc1)NCCC1=CCCCC1 | -16 | -1 | nt | nt | -14
O=C(c1cc(-c2ccncc2)nc2ccc(Br)cc12)N1CCN(Cc2ccc3c(c2)OCO3)CC1 | 10 | 15 | i | -1 | 62*
CC[C@H](C)Cc1cn([C@@H](CCCCNC(=O)OC(C)(C)C)C(=O)NCCCCCCCCCCC(=O)N2CCN(C(=O)OC(C)(C)C)CC2)nn1 | -6 | 14 | nt | nt | 63*
COc1ccc(N(CC(=O)N/N=C(\C)CCc2ccccc2)S(=O)(=O)c2ccc(C)cc2)cc1 | 5 | -1 | i | -2 | -6
CC(C)Cn1c(N)c(C(=O)COC(=O)c2cc(C(F)(F)F)nc3c(C(F)(F)F)cccc23)c(=O)n(C)c1=O | -5 | 3 | i | -3 | -8
O=C(O)C1=CCC(c2ccc(Cl)c(Cl)c2)N(S(=O)(=O)c2ccc(F)cc2)C1c1cccc(F)c1 (centres undefined) | nt | -1 | nt | nt | 4
CCCCN1C(=O)c2ccc(C(=O)Nc3cccc(C)c3C)cc2C1=O | 18 | 9 | i | 7 | -8
COc1ccc(-n2c(O)c(/C=N/NS(=O)(=O)c3cc(C)ccc3C)c3ccccc3c2=O)cc1OC | -266 | 42* | i | 0 | 50*
COc1ccc(C(=O)Nc2ccccc2C(=O)N/N=C/c2ccco2)cc1 | 6 | 6 | i | 78* | 16
